Reference: ChEMBL document CHEMBL4049458, “Structure-Based Optimization of Thiophene[3,2-d]pyrimidine Derivatives as Potent HIV-1 Non-nucleoside Reverse Transcriptase Inhibitors with Improved Potency against Resistance-Associated Variants” (J Med Chem, 2017)

What was measured:
[1] = test system: Human immunodeficiency virus 1; assay: Antiviral activity against wild type HIV1 3B harboring reverse transcriptase infected in human MT4 cells assessed as protection against virus induced cytotoxicity after 5 days by MTT assay; assay type: functional, cell-based; conditions: Human immunodeficiency virus 1, 3B, MT4, 120 h
[2] = Selectivity index, ratio of CC50 for human MT4 cells to EC50 for wild type HIV1 3B harboring reverse transcriptase infected in human MT4 cells; conditions: MT4 cells
[3] = Cytotoxicity against human MT4 cells assessed as cell viability after 5 days by MTT assay; assay type: cell-based
[4] = Selectivity index, ratio of CC50 for human MT4 cells to EC50 for HIV1 RES056 reverse transcriptase K103N/Y181C double mutant infected in human MT4 cells; conditions: MT4 cells
[5] = Fold resistance, ratio of EC50 for reverse transcriptase K103N/Y181C double mutant in human MT4 cells infected HIV1 RES056 to EC50 for wild type HIV1 3B harboring reverse transcriptase infected in human MT4 cells; assay type: functional
Outline: (§1)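 MT-4 cells at 6 × 10^5 cells/mL were infected with WT HIV-1 IIIB or RT-mutant strains at 100−300 CCID50, with 5-fold serial compound dilutions in triplicate wells. After 5 days, viability was read by MTT reduction at 540 and 690 nm, using the median OD of three wells. […] Fold resistance is mutant EC50 divided by WT EC50.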

[6] = Selectivity index, ratio of CC50 for human MT4 cells to EC50 for reverse transcriptase L100I mutant in human MT4 cells infected HIV1 3B; conditions: MT4 cells
[7] = Selectivity index, ratio of CC50 for human MT4 cells to EC50 for reverse transcriptase F227L/V106A double mutant in human MT4 cells infected HIV1 3B; conditions: MT4 cells
[8] = Selectivity index, ratio of CC50 for human MT4 cells to EC50 for reverse transcriptase K103N mutant in human MT4 cells infected HIV1 3B; conditions: MT4 cells
[9] = Selectivity index, ratio of CC50 for human MT4 cells to EC50 for reverse transcriptase E138K mutant in human MT4 cells infected HIV1 3B; conditions: MT4 cells
[10] = Selectivity index, ratio of CC50 for human MT4 cells to EC50 for reverse transcriptase Y188L mutant in human MT4 cells infected HIV1 3B; conditions: MT4 cells
[11] = test system: Human immunodeficiency virus 2; assay: Antiviral activity against HIV2 ROD harboring reverse transcriptase infected in human MT4 cells assessed as protection against virus induced cytotoxicity after 5 days by MTT assay; assay type: functional, cell-based; conditions: Human immunodeficiency virus 2, ISOLATE ROD, MT4, 120 h
[12] = Selectivity index, ratio of CC50 for human MT4 cells to EC50 for reverse transcriptase Y181C mutant in human MT4 cells infected HIV1 3B; conditions: MT4 cells
[13] = Inhibition of recombinant wild type HIV1 3B reverse transcriptase infected in human MT4 cells assessed as decrease in biotin-dUTP incorporation after 1 hr; assay type: cell-based; conditions: Human immunodeficiency virus 1, 3B, MT4, 1 h
Outline: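 Recombinant HIV-1 RT assayed with a kit ELISA. Enzyme, reconstituted template and nucleotides (DIG-dUTP, biotin-dUTP, dTTP) were incubated in incubation buffer with or without inhibitor for 1 h at 37 °C. Product was captured on streptavidin plates for 1 h at 37 °C, then anti-DIG-POD was added for 1 h at 37 °C, followed by ABTS. Read at OD405.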

[14] = Fold resistance, ratio of EC50 for reverse transcriptase L100I mutant in human MT4 cells infected HIV1 3B to EC50 for wild type HIV1 3B harboring reverse transcriptase infected in human MT4 cells; assay type: functional; outline: as §1
[15] = Fold resistance, ratio of EC50 for reverse transcriptase E138K mutant in human MT4 cells infected HIV1 3B to EC50 for wild type HIV1 3B harboring reverse transcriptase infected in human MT4 cells; assay type: functional; outline: as §1

Cc1cc(/C=C/C#N)cc(C)c1Oc1nc(NC2CCN(Cc3cccnc3)CC2)nc2ccsc12
EC50 [1]: 3.22 nM
selectivity ratio [2]: 1200
CC50 at 120 h [3]: 3860 nM
selectivity ratio [4]: 308
Ratio EC50 [5]: 3.4 - 6
selectivity ratio [6]: 866
selectivity ratio [7]: 664
selectivity ratio [8]: 872
selectivity ratio [9]: 587
selectivity ratio [10]: 358
EC50 [11]: > 3860 nM
selectivity ratio [12]: 637

Cc1cc(/C=C/C#N)cc(C)c1Oc1nc(NC2CCN(Cc3ccc(S(C)(=O)=O)cc3)CC2)nc2ccsc12
EC50 [1]: 2.32 nM
IC50 [13]: 890 nM
CC50 at 120 h [3]: 1800 nM

Cc1cc(C#N)cc(C)c1Oc1nc(NC2CCC(NCc3ccc(S(N)(=O)=O)cc3)CC2)nc2ccsc12 (stereo not given)
EC50 [1]: 42.2 nM
IC50 [13]: 4020 nM
CC50 at 120 h [3]: 3690 nM

Cc1cc(C#N)cc(C)c1Oc1nc(NC2CCN(Cc3ccc(S(N)(=O)=O)cc3)CC2)nc2sccc12
EC50 [1]: 1.97 nM
IC50 [13]: 420 nM
selectivity ratio [2]: 12300
CC50 at 120 h [3]: 24100 nM
selectivity ratio [4]: 625
selectivity ratio [6]: 5440
selectivity ratio [7]: 2730
selectivity ratio [8]: 7370
selectivity ratio [9]: 3180
selectivity ratio [10]: 3170
EC50 [11]: > 24100 nM
selectivity ratio [12]: 3160

Cc1cc(C#N)cc(C)c1Oc1nc(NC2CCN(Cc3ccc(S(N)(=O)=O)cc3)CC2)nc2ccsc12
selectivity ratio [4]: > 7350
Ratio EC50 [5]: 21
Ratio EC50 [14]: 2.4
selectivity ratio [6]: > 67400
selectivity ratio [7]: > 53500
selectivity ratio [8]: > 78100
selectivity ratio [9]: > 78100
selectivity ratio [10]: > 75800
selectivity ratio [12]: > 70000

Cc1cc(C#N)cc(C)c1Oc1nc(NC2CCC(NCc3ccc([N+](=O)[O-])cc3)CC2)nc2ccsc12 (stereo not given)
EC50 [1]: 100 nM
selectivity ratio [2]: 544
CC50 at 120 h [3]: 54400 nM
Ratio EC50 [15]: 1.6
selectivity ratio [4]: < 1
selectivity ratio [6]: 35
selectivity ratio [7]: 84
selectivity ratio [8]: 79
selectivity ratio [9]: 344
selectivity ratio [10]: 5
EC50 [11]: > 54400 nM
selectivity ratio [12]: ≤ 2

Cc1cc(C#N)cc(C)c1Oc1nc(NC2CCC(NCc3ccc(S(C)(=O)=O)cc3)CC2)nc2ccsc12 (stereo not given)
EC50 [1]: 57.3 nM
selectivity ratio [2]: 1320
CC50 at 120 h [3]: 75200 nM
Ratio EC50 [15]: 2.4
selectivity ratio [4]: < 1
selectivity ratio [6]: ≤ 1
selectivity ratio [7]: < 1
selectivity ratio [8]: 212
selectivity ratio [9]: 556
selectivity ratio [10]: ≤ 1
EC50 [11]: > 75200 nM
selectivity ratio [12]: < 1

Cc1cc(/C=C/C#N)cc(C)c1Oc1nc(NC2CCN(Cc3ccc(Cl)cc3)CC2)nc2ccsc12
EC50 [1]: 25.6 nM
selectivity ratio [2]: 156
CC50 at 120 h [3]: 3980 nM
selectivity ratio [4]: 20
selectivity ratio [6]: 93
selectivity ratio [7]: 37
selectivity ratio [8]: 159
selectivity ratio [9]: 26
selectivity ratio [10]: 22
EC50 [11]: > 3980 nM
selectivity ratio [12]: 51

Cc1cc(/C=C/C#N)cc(C)c1Oc1nc(NC2CCN(Cc3ccncc3)CC2)nc2ccsc12
EC50 [1]: 3.34 nM
selectivity ratio [2]: 1430
CC50 at 120 h [3]: 4780 nM
selectivity ratio [4]: 162
selectivity ratio [6]: 752
selectivity ratio [7]: 322
selectivity ratio [8]: 859
selectivity ratio [9]: 560
selectivity ratio [10]: 148
EC50 [11]: > 4780 nM
selectivity ratio [12]: 825

Cc1cc(/C=C/C#N)cc(C)c1Oc1nc(NC2CCN(Cc3cccc(Cl)c3)CC2)nc2ccsc12
EC50 [1]: 25.9 nM
selectivity ratio [2]: 188
CC50 at 120 h [3]: 4880 nM
selectivity ratio [4]: 33
selectivity ratio [6]: 163
selectivity ratio [7]: 72
selectivity ratio [8]: 164
selectivity ratio [9]: 37
selectivity ratio [10]: 29
EC50 [11]: > 4880 nM
selectivity ratio [12]: 69

Cc1cc(/C=C/C#N)cc(C)c1Oc1nc(NC2CCN(Cc3ccc(C#N)cc3)CC2)nc2ccsc12
EC50 [1]: 5.26 nM
selectivity ratio [2]: 509
CC50 at 120 h [3]: 2670 nM
selectivity ratio [4]: 45
selectivity ratio [6]: 364
selectivity ratio [7]: 118
selectivity ratio [8]: 494
selectivity ratio [9]: 91
selectivity ratio [10]: 81
EC50 [11]: > 2680 nM
selectivity ratio [12]: 86

Cc1cc(/C=C/C#N)cc(C)c1Oc1nc(NC2CCN(Cc3ccccc3Br)CC2)nc2ccsc12
EC50 [1]: 40.2 nM
selectivity ratio [2]: 140
CC50 at 120 h [3]: 5610 nM
selectivity ratio [4]: 16
selectivity ratio [6]: 117
selectivity ratio [7]: 63
selectivity ratio [8]: 124
selectivity ratio [9]: 39
selectivity ratio [10]: 37
EC50 [11]: > 5610 nM
selectivity ratio [12]: 45

Cc1cc(/C=C/C#N)cc(C)c1Oc1nc(NC2CCN(Cc3cccc(F)c3)CC2)nc2ccsc12
EC50 [1]: 9.73 nM
selectivity ratio [2]: 489
CC50 at 120 h [3]: 4760 nM
selectivity ratio [4]: 38
selectivity ratio [6]: 216
selectivity ratio [7]: 84
selectivity ratio [8]: 226
selectivity ratio [9]: 150
selectivity ratio [10]: 30
EC50 [11]: > 4760 nM
selectivity ratio [12]: 138

Cc1cc(C#N)cc(C)c1Oc1nc(NC2CCC(NCc3ccccc3)CC2)nc2ccsc12 (stereo not given)
EC50 [1]: 230 nM
selectivity ratio [2]: 13
CC50 at 120 h [3]: 2970 nM
selectivity ratio [4]: < 1
selectivity ratio [6]: 3
selectivity ratio [7]: 3
selectivity ratio [8]: 4
selectivity ratio [9]: 3
selectivity ratio [10]: < 1
EC50 [11]: > 2970 nM
selectivity ratio [12]: < 1

Cc1cc(/C=C/C#N)cc(C)c1Oc1nc(NC2CCN(Cc3ccc(F)cc3)CC2)nc2ccsc12
EC50 [1]: 5.86 nM
selectivity ratio [2]: 441
CC50 at 120 h [3]: 2580 nM
selectivity ratio [4]: 20
selectivity ratio [6]: 181
selectivity ratio [7]: 25
selectivity ratio [8]: 405
selectivity ratio [9]: 74
selectivity ratio [10]: 17
EC50 [11]: > 2580 nM
selectivity ratio [12]: 95

Cc1cc(C#N)cc(C)c1Oc1nc(NC2CCC(NCc3ccc(F)cc3)CC2)nc2ccsc12 (stereo not given)
EC50 [1]: 553 nM
selectivity ratio [2]: 5
CC50 at 120 h [3]: 2760 nM
selectivity ratio [4]: < 1
selectivity ratio [6]: 3
selectivity ratio [7]: < 1
selectivity ratio [8]: 3
selectivity ratio [9]: ≤ 2
selectivity ratio [10]: < 1
EC50 [11]: > 2760 nM
selectivity ratio [12]: < 1

CCOC(=O)c1ccc(CN2CCC(Nc3nc(Oc4c(C)cc(C#N)cc4C)c4ccsc4n3)CC2)cc1
EC50 [1]: 98.9 nM
selectivity ratio [2]: > 2330
CC50 at 120 h [3]: > 230000 nM
selectivity ratio [4]: > 6
selectivity ratio [6]: > 160
selectivity ratio [7]: > 63
selectivity ratio [8]: > 625
selectivity ratio [9]: > 463
selectivity ratio [10]: > 124
EC50 [11]: > 230000 nM
selectivity ratio [12]: > 207

Cc1cc(/C=C/C#N)cc(C)c1Oc1nc(NC2CCN(Cc3ccccn3)CC2)nc2ccsc12
EC50 [1]: 3.36 nM
selectivity ratio [2]: 1150
CC50 at 120 h [3]: 3850 nM
selectivity ratio [4]: 32
selectivity ratio [6]: 210
selectivity ratio [7]: 144
selectivity ratio [8]: 724
selectivity ratio [9]: 517
selectivity ratio [10]: 92
EC50 [11]: > 3850 nM
selectivity ratio [12]: 418

Cc1cc(/C=C/C#N)cc(C)c1Oc1nc(NC2CCN(Cc3cccc(C(N)=O)c3)CC2)nc2ccsc12
EC50 [1]: 3.26 nM
selectivity ratio [2]: 1080
CC50 at 120 h [3]: 3530 nM
selectivity ratio [4]: 81
selectivity ratio [6]: 689
selectivity ratio [7]: 448
selectivity ratio [8]: 1190
selectivity ratio [9]: 551
selectivity ratio [10]: 129
EC50 [11]: > 3530 nM
selectivity ratio [12]: 563
